Assay results from ChEMBL document CHEMBL1134340, “GnRH antagonists: a new generation of long acting analogues incorporating p-ureido-phenylalanines at positions 5 and 6” (J Med Chem, 2001).
Converted amounts (≈) assume the structure as drawn. Values belong to the compound of their own block, whether it stands above or below them. Where a SMILES comes first, the peptide text is derived from it. [ ]: non-standard residue; d: D form. dPhe(4-Cl) = N[C@H](Cc1ccc(Cl)cc1)C(=O)O; d2Nal = N[C@H](Cc1ccc2ccccc2c1)C(=O)O; dCit = NC(=O)NCCC[C@@H](N)C(=O)O; d3Pal = N[C@H](Cc1cccnc1)C(=O)O

What was measured:
[1] = biological target: T1, Gonadotropin-releasing hormone receptor (Homo sapiens, UniProt P30968); experiment: Competitive antagonism of GnRH-induced response in the reporter gene assay; assay type: functional; details: for Kb: read-out: pA2 (converted)
T1 sequence (P30968 whole entry): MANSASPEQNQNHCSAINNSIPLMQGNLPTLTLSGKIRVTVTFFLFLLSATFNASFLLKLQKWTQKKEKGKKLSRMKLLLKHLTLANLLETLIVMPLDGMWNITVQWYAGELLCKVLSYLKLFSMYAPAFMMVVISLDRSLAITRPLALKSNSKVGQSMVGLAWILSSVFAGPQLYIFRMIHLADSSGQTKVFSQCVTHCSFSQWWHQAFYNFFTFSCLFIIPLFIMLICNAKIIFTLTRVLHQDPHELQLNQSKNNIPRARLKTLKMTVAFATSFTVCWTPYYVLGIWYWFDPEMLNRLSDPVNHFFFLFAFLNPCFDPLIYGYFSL
Procedure, shortened: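 Same HEK293 human GnRH receptor luciferase reporter cells. Seven-point GnRH curve (10 µM to 10 pM final) run in duplicate without or with four to five increasing compound concentrations (10 min preincubation, 37 °C), then 5 h and luminescence. GnRH EC50 at each level by four-parameter logistic fit, giving pA2; mean of two determinations in duplicate.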

[2] = species: Rattus norvegicus; experiment: Compound was tested for histamine release at a concentration of 1 ug/mL; assay type: functional
Procedure, shortened: (§1)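 Sprague-Dawley rat peritoneal mast cells, Percoll-purified, in heparinized balanced salt solution with albumin, pH 7.2. Cells exposed to compound or vehicle for 2 min at 37 °C. Supernatant histamine measured spectrofluorometrically after o-phthalaldehyde derivatization; pellets lysed for retained histamine. Reported as % of total histamine released, corrected for spontaneous release in vehicle.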

[3] = species: Rattus norvegicus; experiment: Compound was tested for inhibition of Leutenizing hormone release at 72 hours (long duration) in castrated male rat assay; assay type: functional; set-up: concentration or dose not given beside the values
Procedure, shortened: (§2)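 Male Sprague-Dawley rats (180-200 g), castrated under ether 10 days earlier, 5 per group. 50 µg/rat given sc in 100 µL 40 mM phosphate buffer with 0.1% BSA and 0.6% DMSO; acyline run as internal standard. Tail blood taken predose and at 24, 48, 72, 96 (sometimes 120) h; plasma LH by RIA. Duration classed by >80% LH inhibition at each time.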

[4] = species: Rattus norvegicus; experiment: Compound was tested for histamine release at a concentration of 3 ug/mL; assay type: functional; procedure, shortened: as §1
[5] = species: Rattus norvegicus; experiment: Compound was tested for histamine release at a concentration of 10 ug/mL; assay type: functional; procedure, shortened: as §1
[6] = species: Rattus norvegicus; experiment: Effective dose for histamine release was determined; assay type: functional
Procedure, shortened: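 ED50 for histamine release calculated from % release values across concentrations in rat peritoneal mast cell assay (2 min, 37 °C, o-phthalaldehyde fluorometric read-out, corrected for vehicle release).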

[7] = biological target: T1, Gonadotropin-releasing hormone receptor; experiment: Antagonism of human GnHR receptor, determined in a reporter gene assay in HEK293 cells; assay type: functional, cell-based
Procedure, shortened: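 HEK293 cells stably expressing cloned human GnRH receptor plus luciferase reporter under LH alpha subunit promoter, plated 24 h before assay. Compound in 1% DMSO added 10 min at 37 °C, then GnRH at 3 nM final; 5 h incubation, luciferase luminescence read. Six concentrations in duplicate; blank-subtracted cps as % of GnRH control; mean of two determinations.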

[8] = species: Rattus norvegicus; experiment: Compound was tested for inhibition of Leutenizing hormone release at 48 hours (intermediate duration) in castrated male rat assay; assay type: functional; procedure, shortened: as §2
[9] = species: Rattus norvegicus; experiment: Compound was tested for histamine release at a concentration of 30 ug/mL; assay type: functional; procedure, shortened: as §1
[10] = species: Rattus norvegicus; experiment: Compound was tested for histamine release at a concentration of 300 ug/mL; assay type: functional; procedure, shortened: as §1
[11] = species: Rattus norvegicus; experiment: Compound was tested for histamine release at a concentration of 100 ug/mL; assay type: functional; procedure, shortened: as §1
[12] = species: Rattus norvegicus; experiment: Compound was tested for inhibition of Leutenizing hormone release at 96 hours (very long duration) in castrated male rat assay; assay type: functional; set-up: concentration or dose not given beside the values; procedure, shortened: as §2

- Kb [1]: 1.26 nM
- IC50 [7]: 4.2 nM
SMILES: CC(=O)N[C@H](Cc1ccc2ccccc2c1)C(=O)N[C@H](Cc1ccc(Cl)cc1)C(=O)N[C@H](Cc1cccnc1)C(=O)N[C@@H](CO)C(=O)N[C@@H](Cc1ccc(O)cc1)C(=O)N[C@H](CCCNC(N)=O)C(=O)N[C@@H](CC(C)C)C(=O)N[C@@H](CCCNC(=N)N)C(=O)N1CCC[C@H]1C(=O)N[C@H](C)C(N)=O [CETRORELIX] (Ac-[d2Nal][dPhe(4-Cl)][d3Pal]SY[dCit]LRP[dA]-NH2)
- HR [2]: 34%
- Inhibition [3]: >80%
- HR [4]: 5%
- HR [5]: 64%
- ED50 [6]: 1.3 µg/mL (≈ 0.908 µM)

SMILES: CC(=O)N[C@H](Cc1ccc2ccccc2c1)C(=O)N[C@H](Cc1ccc(Cl)cc1)C(=O)N[C@H](Cc1cccnc1)C(=O)N[C@@H](CO)C(=O)N[C@@H](Cc1ccc(NC(=O)[C@H]2CC(=O)NC(=O)N2)cc1)C(=O)N[C@H](Cc1ccc(CNC(N)=O)cc1)C(=O)N[C@@H](CC(C)C)C(=O)N[C@@H](CCCCNC(C)C)C(=O)N1CCC[C@H]1C(=O)N[C@H](C)C(N)=O
- Inhibition [8]: >80%

- Kb [1]: 2.51 nM
- IC50 [7]: 6.8 nM
SMILES: CC(=O)Nc1ccc(C[C@H](NC(=O)[C@H](CO)NC(=O)[C@@H](Cc2cccnc2)NC(=O)[C@@H](Cc2ccc(Cl)cc2)NC(=O)[C@@H](Cc2ccc3ccccc3c2)NC(C)=O)C(=O)N[C@H](Cc2ccc(NC(C)=O)cc2)C(=O)N[C@@H](CC(C)C)C(=O)N[C@@H](CCCCNC(C)C)C(=O)N2CCC[C@H]2C(=O)N[C@H](C)C(N)=O)cc1 [ACYLINE]
- HR [9]: 43%
- Inhibition [3]: >80%
- HR [10]: 87%
- ED50 [6]: 66 µg/mL (≈ 43 µM)
- HR [11]: 56%

SMILES: CNC(=O)NCc1ccc(C[C@@H](NC(=O)[C@H](Cc2ccc(NC(=O)[C@@H]3CC(=O)NC(=O)N3)cc2)NC(=O)[C@H](CO)NC(=O)[C@@H](Cc2cccnc2)NC(=O)[C@@H](Cc2ccc(Cl)cc2)NC(=O)[C@@H](Cc2ccc3ccccc3c2)NC(C)=O)C(=O)N[C@@H](CC(C)C)C(=O)N[C@@H](CCCCNC(C)C)C(=O)N2CCC[C@H]2C(=O)N[C@H](C)C(N)=O)cc1
- HR [10]: 67%
- Inhibition [12]: >80%
- HR [11]: 56%

SMILES: CC(=O)N[C@H](Cc1ccc2ccccc2c1)C(=O)N[C@H](Cc1ccc(Cl)cc1)C(=O)N[C@H](Cc1cccnc1)C(=O)N[C@@H](CO)C(=O)N[C@@H](Cc1ccc(NC(=O)[C@@H]2CC(=O)NC(=O)N2)cc1)C(=O)N[C@H](Cc1cccnc1)C(=O)N[C@@H](CC(C)C)C(=O)N[C@@H](CCCCNC(C)C)C(=O)N1CCC[C@H]1C(=O)N[C@H](C)C(N)=O
- HR [10]: 62%
- Inhibition [12]: >80%
- HR [11]: 68%

SMILES: CC(=O)N[C@H](Cc1ccc2ccccc2c1)C(=O)N[C@H](Cc1ccc(Cl)cc1)C(=O)N[C@H](Cc1cccnc1)C(=O)N[C@@H](CO)C(=O)N[C@@H](Cc1ccc(NC(=O)[C@@H]2CC(=O)NC(=O)N2)cc1)C(=O)N[C@H](Cc1ccc(CNC(N)=O)cc1)C(=O)N[C@@H](CC(C)C)C(=O)N[C@@H](CCCCNC(C)C)C(=O)N1CCC[C@H]1C(=O)N[C@H](C)C(N)=O
- HR [9]: 21%
- HR [10]: 64%
- Inhibition [12]: >80%
- HR [11]: 48%

- pA2 [1]: 9
- IC50 ([7]; hek293): 7.7 nM
SMILES: CC(=O)N[C@H](Cc1ccc2ccccc2c1)C(=O)N[C@H](Cc1ccc(Cl)cc1)C(=O)N[C@H](Cc1cccnc1)C(=O)N[C@@H](CO)C(=O)N[C@@H](Cc1ccc(NC(=O)[C@H]2CC(=O)NC(=O)N2)cc1)C(=O)N[C@H](Cc1ccc(NC(=O)[C@H]2CC(=O)NC(=O)N2)cc1)C(=O)N[C@@H](CC(C)C)C(=O)N[C@@H](CCCCNC(C)C)C(=O)N1CCC[C@H]1C(=O)N[C@H](C)C(N)=O
- HR [10]: 64%
- Inhibition [12]: >80%
- HR [11]: 69%
